Screens: PubChem, several laboratories
The list is not random: actives were taken first. Their share in the collection is about 3.3%.
sPLA2-III inh = Blocks human group III sPLA2 activity; Q9NZ20; QFRET BODIPY PC-A2 liposome hydrolysis, fluorescence; inhibition, % at 12.2 µM; 370,000 tested, 0.56% active; AID 743126;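 active = inhibition above mean plus 3 SD of compounds lying within the high and low control bounds, cut at about 19% in these data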;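 also: 0% = median of test compound wells and 100% = no enzyme DMSO wells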
Target sequence (Q9NZ20 whole entry, looked up): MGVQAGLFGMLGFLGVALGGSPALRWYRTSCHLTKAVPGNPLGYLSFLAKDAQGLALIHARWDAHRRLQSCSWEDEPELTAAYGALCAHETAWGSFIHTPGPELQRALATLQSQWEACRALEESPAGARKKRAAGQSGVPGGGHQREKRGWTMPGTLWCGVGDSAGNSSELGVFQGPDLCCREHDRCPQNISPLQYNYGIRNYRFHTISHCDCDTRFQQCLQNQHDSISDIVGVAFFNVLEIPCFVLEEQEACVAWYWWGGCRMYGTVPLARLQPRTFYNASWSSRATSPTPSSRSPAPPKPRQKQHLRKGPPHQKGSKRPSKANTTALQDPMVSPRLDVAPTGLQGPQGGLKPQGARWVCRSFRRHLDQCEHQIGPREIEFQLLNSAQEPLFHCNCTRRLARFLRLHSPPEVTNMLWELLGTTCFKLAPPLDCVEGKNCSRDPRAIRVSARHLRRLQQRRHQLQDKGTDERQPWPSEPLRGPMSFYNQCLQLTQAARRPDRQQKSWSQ
m5-HT2A agonist = mouse HTR2A agonism via beta-arrestin recruitment; activation, % at 7.6 µM; CHO-K1 mHTR2A beta-arrestin complementation, luminescence; percent of 30 µM serotonin response; 360,000 tested, 0.66% active; P35363;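 active = activation above a run cutoff, the mean activation of all tested compounds plus 3 SD, cut at about 14% in these data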;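 also: 0% = plate median of compound wells and 100% = 30 µM serotonin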
Arrestin-AP2 inh = blocks beta-arrestin peptide binding to AP2 adaptin; FITC-arrestin peptide / GST-AP2 beads, flow cytometry; AP2 beta2 appendage carries R879A mutation; AID 504490; inhibition, % at 10 µM; 340,000 tested, 0.31% active;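 active = inhibition above a set limit, near 3 SD of compounds lacking own fluorescence, cut at about 54% in these data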;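 also: plate controls were DMSO wells for no effect and 5 µM unlabelled arrestin peptide for full effect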
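test system = AP2 appendage R879A on GSH beads | buffer or medium = PBS plus Tween 20 (0.05%) and BSA (0.1%) | incubation = 12 min plus 1 h, RT | detection = bead flow cytometry, FITC channel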
M18AAP inhibitor = PfM18AAP enzyme inhibition. 290,000 tested, 1.2% active. inhibition, % at 7.35 µM. recombinant PfM18AAP, H-Glu-NHMec fluorogenic cleavage;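 active = inhibition above the campaign mean inhibition over all tested compounds plus 3 SD, cut at about 28% in these data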;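 also: 0% = plate median of test compound wells and 100% = 2 mM ZnCl2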
Lipid droplet = hepatic lipid droplet formation modulation | inhibition, % at 6.5 µM | AML12 mouse hepatocytes, oleate lipid droplets, BODIPY imaging | 240,000 tested, 0.4% active;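 active = lipid droplet intensity inhibited by at least 50%, with more than 500 cells counted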
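Test system: AML12 hepatocytes (mouse); reagent: oleate loading, 100 µM; dosing: one dose, 6.5 µM compound; incubation: overnight exposure; signal: fluorescence imaging, 20x objective, two fields per well; read-out basis: % inhibition of corrected integrated BODIPY droplet signal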
CendR NRP1 mod = NRP-1/CendR interaction modulation. O14786. FAM-RPARPAR peptide binding to NRP-1, fluorescence polarization. inhibition, % at 25 µM. 360,000 tested, 0.85% active. AID 602438;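 active = inhibition or corrected inhibition above about 18%, plus a signal ratio from 0.5 to 1.5, limit read from the data, passing the limit was not always enough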
* marks the source's active call; other numbers are inactive results.

Screening CCC(=O)Nc1ccc2c(c1)OC[C@@H](C)N(Cc1ccccc1F)C[C@@H](C)[C@@H](OC)CN(C)C2=O returned sPLA2-III inh -3, m5-HT2A agonist -1 and CendR NRP1 mod -2.
`COC(=O)[C@@]12C[C@@H](CC(=O)NCc3cccc(C(F)(F)F)c3)C(=O)N(Cc3ccc4c(c3)OCO4)C1=CCC(C)(C)C2` gave sPLA2-III inh -17, m5-HT2A agonist -1 and CendR NRP1 mod 16.
Screening Cc1cc(C(=O)Nc2ncn(Cc3ccc(F)cc3)n2)ccc1[N+](=O)[O-] returned sPLA2-III inh 8, m5-HT2A agonist -2, Arrestin-AP2 inh 1, M18AAP inhibitor 31*, Lipid droplet -12 and CendR NRP1 mod -4.
Screening O=[N+]([O-])c1ccc(NN=Cc2ccc(O)cc2O)nc1 returned sPLA2-III inh -29, m5-HT2A agonist -9, Arrestin-AP2 inh -5 and CendR NRP1 mod 14.
Screening C=C1c2ccccc2NC(=S)N1Cc1ccc2c(c1)OCO2 returned sPLA2-III inh 7, m5-HT2A agonist -4, Arrestin-AP2 inh 0, M18AAP inhibitor 32*, Lipid droplet -1 and CendR NRP1 mod 3.
Screening CC(=O)Nc1cccc(-c2csc(NCc3ccccc3)n2)c1 returned sPLA2-III inh -9, m5-HT2A agonist -2, Arrestin-AP2 inh 39, M18AAP inhibitor 5, Lipid droplet -2 and CendR NRP1 mod 26*.
For Cc1ccc(S(=O)(=O)N(C)C)cc1NC(=O)COC(=O)c1ccc2c(c1)OCO2 the results were sPLA2-III inh -8, m5-HT2A agonist 2, Arrestin-AP2 inh 7, M18AAP inhibitor 4, Lipid droplet 4 and CendR NRP1 mod 37*.
CCOC(=O)C1=C(COC(=O)Cc2ccccc2[N+](=O)[O-])NC(=O)NC1C (stereo not drawn) was read as sPLA2-III inh -10, m5-HT2A agonist 0 and CendR NRP1 mod -8.
O=C(NCc1ccco1)Nc1ccc2snnc2c1 was read as sPLA2-III inh -10, m5-HT2A agonist -6, Arrestin-AP2 inh 2, M18AAP inhibitor -6 and CendR NRP1 mod 40*.
Screening CC(=O)Nc1c2c3c(cccc3n(C)c1=O)C(=O)c1ccccc1-2 returned sPLA2-III inh 9, m5-HT2A agonist 2, Arrestin-AP2 inh 3, M18AAP inhibitor 4 and CendR NRP1 mod 53*.
Screening C=CCN(C(=O)CSc1nc2c(sc3ccccc32)c(=O)n1CCN(CC)CC)c1ccccc1 returned sPLA2-III inh -3, m5-HT2A agonist -4, Arrestin-AP2 inh -18, M18AAP inhibitor 9, Lipid droplet -8 and CendR NRP1 mod 25*.
For COc1ccccc1NS(=O)(=O)c1cc(NC(=O)c2ccccc2C)ccc1N1CCOCC1 the results were sPLA2-III inh -4, m5-HT2A agonist -4, Arrestin-AP2 inh -15 and CendR NRP1 mod 9.
For CC(=O)c1ccc(N2CCC(C)CC2)c(F)c1 the results were sPLA2-III inh 0, m5-HT2A agonist 2, Arrestin-AP2 inh -22, M18AAP inhibitor 0, Lipid droplet -10 and CendR NRP1 mod -5.
Screening O=C1Nc2ccccc2-c2nnnn2C1N1CCCCC1 (stereo not drawn) returned sPLA2-III inh 7, m5-HT2A agonist -1 and CendR NRP1 mod 8.
For COc1ccc(NC(=O)COC(=O)CNS(=O)(=O)/C=C/c2ccccc2)cc1OC the results were sPLA2-III inh 2, m5-HT2A agonist 6, Arrestin-AP2 inh 15 and CendR NRP1 mod -2.
For Fc1ccccc1Nc1nc2c(s1)CCc1ccccc1-2 the results were M18AAP inhibitor 42* and Lipid droplet -9.
`Cc1cc(N2CCN(C(=O)Oc3ccc([N+](=O)[O-])cc3)CC2)c2ccccc2n1` gave sPLA2-III inh -7, m5-HT2A agonist -1 and CendR NRP1 mod 0.
`O=C(N/N=C/c1cccc2ccccc12)c1cc(C2CC2)[nH]n1` gave sPLA2-III inh 0, m5-HT2A agonist -4, Arrestin-AP2 inh -4, M18AAP inhibitor 5, Lipid droplet 4 and CendR NRP1 mod 22*.
CCOC(=O)C(C)Sc1nc(=O)n2cc(C)ccc2n1 (stereo not drawn) was read as sPLA2-III inh -3, m5-HT2A agonist 0, Arrestin-AP2 inh -10, M18AAP inhibitor -2, Lipid droplet -2 and CendR NRP1 mod -1.
COC(=O)C1=C(CS(=O)(=O)c2cc(OC)ccc2OC)NC(=O)NC1c1ccc(O)c(OC)c1 (stereo not drawn) was read as sPLA2-III inh 1, m5-HT2A agonist 6, Arrestin-AP2 inh 6, M18AAP inhibitor -8, Lipid droplet -5 and CendR NRP1 mod 20*.
CCOc1ccc(S(=O)(=O)NCCC(=O)N(CC)CC(=O)Nc2c(F)cccc2F)cc1 was read as sPLA2-III inh -8, m5-HT2A agonist 0, Arrestin-AP2 inh -2 and CendR NRP1 mod -5.
`O=C(Nc1ccccc1Cl)C1CCCN(S(=O)(=O)c2cccc3cccnc23)C1` (stereo not drawn) gave sPLA2-III inh -8, m5-HT2A agonist -2, Arrestin-AP2 inh -2, M18AAP inhibitor -6, Lipid droplet 17 and CendR NRP1 mod -4.
`C=CCN=C(NC#N)SCc1ccccc1` gave sPLA2-III inh 6, m5-HT2A agonist 2, Arrestin-AP2 inh 1, M18AAP inhibitor 3 and CendR NRP1 mod 36*.
`COc1ccc(C(=O)OCCCN(C)C2CN(Cc3cn(Cc4ccccc4C(F)(F)F)nn3)S(=O)(=O)C2)cc1OC` (stereo not drawn) gave sPLA2-III inh -16.
Screening O=C(Nc1ccc(NC(=O)C2CC2)nc1)c1cnccn1 returned sPLA2-III inh 5, m5-HT2A agonist -3, Arrestin-AP2 inh 4, M18AAP inhibitor -13, Lipid droplet 3 and CendR NRP1 mod 19*.
CCN(CC)C(=O)Cn1c2ccccc2c2nc3n(c(=O)c21)CCS3 was read as sPLA2-III inh 7.
CCc1ccc(NS(=O)(=O)c2c(C(=O)N3CCCCCC3)c(C)n(C)c2C)cc1 was read as sPLA2-III inh -4, m5-HT2A agonist -3, Arrestin-AP2 inh -15, M18AAP inhibitor -1, Lipid droplet -7 and CendR NRP1 mod 28*.
For CC(C)[C@H]1COCCS(=O)(=O)N1Cc1cccc(Cl)c1 the results were sPLA2-III inh -2, m5-HT2A agonist -7, Arrestin-AP2 inh -7, M18AAP inhibitor 2 and CendR NRP1 mod 27*.
For CC(C)(C)OC(=O)[C@H](Cc1ccccc1)NC(=O)c1[nH]cnc1C(=O)Nc1cccc(Cl)c1 the results were sPLA2-III inh -11, m5-HT2A agonist 4, Arrestin-AP2 inh 0, Lipid droplet -9 and CendR NRP1 mod 23*.
`Fc1ccc(Nc2nc(N3CCOCC3)nc(N3CCOCC3)n2)cc1` gave sPLA2-III inh -4, m5-HT2A agonist 0, Arrestin-AP2 inh 19, M18AAP inhibitor -3, Lipid droplet 4 and CendR NRP1 mod -11.
